A short description of series [1]: Antioxidant activity in 2',7'-dichlorodihydrofluorescein diacetate-treated hTERT-HME1 cells assessed as reduction of H2O2 production at 100 uM during after 24 hrs by FACS analysis. The class given is functional, Homo sapiens. More on the design: scale not given: the % may be the effect or the level left. The gist of the method: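 Mammary cells seeded at 0.75 ×10⁶ per 100-mm dish. Exposed to test agent or Trolox at […] (unit as printed) for 4, 8, 12, 24 and 48 h. Loaded with H₂DCFDA 15 min at 37 °C. Detached plus adherent cells resuspended in PBS; DCF read in FL1 on a FACScan. Output is the ratio of treated to DMSO-control fluorescence, mean ± SD, n = 3.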

A short description of series [2]: Antioxidant activity assessed as Fe2+ formation per nmol of compound by FRAP assay. The class given is functional. The gist of the method: (§1)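 FRAP method: working reagent of acetate buffer, TPTZ solution and FeCl₃·6H₂O solution (25:2.5:2.5 by volume), warmed 30 min at 37 °C before addition. Absorbance read after 30 min at 30 s intervals. Trolox as reference antioxidant. Output is the antioxidant ratio, nmol Fe²⁺ per nmol compound, mean ± SD, n = 3.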

Series [3] is described as follows: Antioxidant activity assessed as Fe2+ formation per nmol of compound by FRAP assay relative to trolox. The class given is functional. The gist of the method: as §1
The subject of series [4] is MCF7. The series is described as follows: Cytotoxicity against human MCF7 cells after 48 hrs by MTT assay. Format: functional, cell-based. The settings on record: MCF7, 48 h. The gist of the method:
(§2)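 Cells seeded at 1 ×10⁴ per well and allowed 24 h, then exposed 48 or 72 h. Medium replaced with fresh medium containing MTT at 0.5 mg/ml final, 3 h at 37 °C. MCF7 in phenol red-free RPMI-1640 with 10% FBS; hTERT-HME1 in RPMI-1640/mammary epithelial growth medium 90:10. IC₂₀ and IC₅₀ are means of 8 assays ± SD.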
On the technique in general: Tetrazolium assays rely on reduction of a dye to a coloured formazan, in cell work by metabolically active cells.

Series [5] can be described thus: Cytotoxicity against hTERT-HME1 cells after 72 hrs by MTT assay. As to conditions: for IC50: Homo sapiens, HME1, 72 h; for IC20 at 72 h: human, hTERT-HME1 cells. Format: cell-based, Homo sapiens. The gist of the method: as §2
The subject of series [6] is MCF7. The series is described as follows: Cytotoxicity against human MCF7 cells after 72 hrs by MTT assay. The class given is functional, cell-based. As to conditions: MCF7, 72 h. The gist of the method: as §2
A short description of series [7]: Cytotoxicity against hTERT-HME1 cells after 48 hrs by MTT assay. Format: cell-based, Homo sapiens. The settings on record: for IC50: Homo sapiens, HME1, 48 h; for IC20 at 48 h: human, hTERT-HME1 cells. The gist of the method:
as §2

As a reminder, the IC20 is the concentration needed for an effect of 20%. In general, IC50 refers to the concentration that inhibits the measured activity by half.

Calls of active or inactive are those of the source. The calls are words filed in the database; no cut-off is given here.

Consider `Cc1c(C)c2c(c(C)c1O)CCC(C)(C(=O)O)O2` (stereo not given) [TROLOX], for which the Activity in series [1] is 20%.

On to `O=C(c1ccc(O)c(O)c1)c1ccc2sc(=O)[nH]c2c1`, for which, in series [2], the Activity stood at 6.1 nmol. Besides, the Ratio in series [3] was found to be 2. In the series with MCF7 [4], this molecule registered a concentration for an effect of 20% (IC20) of 12.1 µM and an IC50 of 43.6 µM. In series [5], half-maximal inhibition (IC50) was put at 116 µM and the concentration for an effect of 20% (IC20) at 72 h stood at 33.8 µM. In the series with MCF7 [6], this molecule gave an IC20 of 8.3 µM and an IC50 of 28.1 µM. In series [7], the IC50 stood at 155 µM and the 20% effect level (IC20 at 48 h) was put at 43.5 µM.

As for `O=C(c1ccc(O)cc1)c1ccc2sc(=O)[nH]c2c1`, the result in series [2] was inactive. The IC20 in the series with MCF7 [4] came out at 44.5 µM; in the series with MCF7 [6], 37.8 µM. For the same molecule, the IC50 was determined as 121 µM in the series with MCF7 [4], 111 µM in series [5], 95.9 µM with MCF7 [6] and 109 µM in series [7]. For the same molecule, it took 78.4 µM to reach the 20% level in series [5] (IC20 at 72 h). Besides, the IC20 at 48 h in series [7] stood at 73.1 µM.

(Values after ChEMBL document CHEMBL1158346, “Synthesis and antioxidant potential of novel synthetic benzophenone analogues” (Eur J Med Chem, 2009).)
